Measurements from the EternaBench riboswitch data.

System: MS2 coat protein
Assay: apparent Kd, MS2 coat protein; higher = weaker binding; RNA-MaP array; FMN 200 µM where present
Procedure, shortened: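 The titrant was SNAP-549-labelled MS2 coat protein, run from 0.7 or 1.5 nM in doubling steps to 3 µM. It was applied to designs transcribed by stalled E. coli RNA polymerase on Illumina sequencing-chip clusters, without ligand first and then with constant ligand, in 100 mM Tris-HCl pH 7.5, 80 mM KCl, 4 mM MgCl2, BSA, DTT, yeast tRNA and Tween-20. The apparent Kd is the median of filtered per-cluster binding-curve fits, with green signal normalised to red-channel RNA signal and control-cluster median Fmax.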

[1] = designed as: OFF switch for flavin mononucleotide, no ligand
[2] = ligand present: flavin mononucleotide, designed as: OFF switch for flavin mononucleotide
[3] = designed as: ON switch for flavin mononucleotide, no ligand
[4] = ligand present: flavin mononucleotide, designed as: ON switch for flavin mononucleotide

Sequence | apparent Kd [1] [µM] | apparent Kd [2] [µM] | apparent Kd [3] [µM] | apparent Kd [4] [µM]
GGAUAGGACAGAGGAUAUACGUGCUAGAGAUACUAGCAAAAUUUCCUCACAUGAGGAUCACCCAUGUAGAAGGCUGUCAUAUCG | 0.0148 | 0.306 |  | 
GCUGCGCGAGGAUAUGCGGUUCGCGCGGUGGCCGCUGGCGGACAUGAGGAUCACCCAUGUAGAAGGCGUGCGGG | 0.017 | 0.0194 |  | 
CUGAUGUCAGGAUAUCGGUGGCUCACUUGUGUGUGCCAGACCGAGAAGGGACAUGAGGAUCACCCAUGUUUUUA | 0.0861 | 0.37 |  | 
UAUCUAGGCGAAGGAUAUCCGUCGCGAGAUACUGGAGAAGGUCGCCUUGAUACAUGAGGAUCACCCAUGUGGCGGGUGAACCAA | 0.0379 | 0.0164 |  | 
UAUAUUUUUAUAGGAUAUGGAUAUGAUGCAUAUCCAGAAGGGUGAAUAUAAUAUUUUCUGUACAUGAGGAUCACCCAUGUUUAG |  |  | 0.116 | 0.0469
GGCUGUUUAGGAUAUACAUGAGGAUCACCCAUGUCGUUUAAUACAGACGGAUCCAACUGUAGAAGGAGAUGCCG | 0.102 | 0.0797 |  | 
UGAUAGGACAGAGGAUAUACAGAUAGGAUCUACUAUCCUCCUUAAAUAACAUGAGGAUCACCCAUGUAGAAGGCUGUCCUAUCU | 0.0265 | 0.182 |  | 
AAGAAAGAAACGCAGGAUAUGCAAAACAAAACAUGAGGAUCACCCAUGUCAAACAAACAAACAAAGCAGAAGGGCGAAAGAAAGAA |  |  | 0.0231 | 0.0164
CCGGAAAGGAAGGAUAUGCUAGACGAAAGUCUAGCAGAAGGUCCUACAUGAGGAUCACCCAUGUGUCCUACCGG | 0.0472 | 0.0605 |  | 
UGUACUAUAAGGUUAAUUGUAUAUUGAGAAGGCAUACACAUGAGGAUCACCCAUGUAACAUGGAAUGAGGAUAUCAUUAUGUAC |  |  | 0.0173 | 0.0144
AGAUAUGAUGCAGGAUAUCUAUCUUGAAUGAGGAGAGAAGGGCAAGCAGAGAGAUAAGCCUUAUGACAUGAGGAUCACCCAUGU | 0.0102 | 0.00861 |  | 
AGAAACUACGAGAAGGACAUGUGGUAAAACGCAAACAUGAGGAUCACCCAUGUAGGAUAUCGUAGUUUCAGGAUCGUGAGAUCA | 0.589 | 0.0269 |  | 
CCGCUCGAGCAGAAGGCAAUGAGGGUUAUACAUUGAGGAUAUGCUACGUACGUGGUACAUGAGGAUCACCCAUGUAGCCUAUCU |  |  | 0.788 | 0.0934
ACGUAUCAUGUAGGAUAUGGCCCAGGAACUUGGUCAGAAGGACAUGAGGAUCACCCAUGUAGAGUAUGUUAGGAUGACGUAUGC | 0.0929 | 0.173 |  | 
GGAGACCUCACAGGAUAUGCUGGACUUUGUCCAGCAGAAGGGUGAAACAUGAGGAUCACCCAUGUUGGUCUCCAAAUAUUUAAU |  |  | 0.66 | 0.0541
CGAUUAUUGAUCCAUUUUUACAACAUGAGGAUCACCCAUGUGCAGGAUAUCGUGAUUAUUAUCAACGAGAAGGGCAAAUUCACG | 0.049 | 0.137 |  | 
CUGAGCUGAGGAUAUACAUGAGGAUCACCCAUGUGUUCCAGCUUGCGUACAGGCAGAUGUAGAAGGCAGUUCGG | 0.0414 | 0.102 |  | 
UUGGUUGUCGUAGGAUAUGUAGGAUAUUCCUACAUGAGGAUCACCCAUGUUCGCAUGGAAGAAGGACAGAAGGACGAUGACCAA |  |  | 1.08 | 0.0104
CAUGUCUGAGGAUAUCGUUUUUUGUACAUGAGGAUCACCCAUGUCCUAUUUUUUAUAUUACGAGAAGGCAGUGGAU | 0.0364 | 0.0222 |  | 
AAAUAGAUACAUGAGGAUCACCCAUGUUAAUAGGUGUUUGUCAGAAGGCAUUAUGAGAGAAUUAAUGAGGAUAUGAAAUAUGAU |  |  | 0.0393 | 0.0227
AAAAGUAGAGGAUAUACAUGAGGAUCACCCAUGUAGAAAGGAAGUGUAUAUAUGGCAUGUAGAAGGCUACAUGA | 0.0321 | 0.0344 |  | 
AGGUGUCCUGAGAGAUUUCUCCACAUGAGGAUCACCCAUGUAGAGGAUAUCGACGCUGUGCGGUUCGAGAAGGCUACACUAAUU | 0.00685 | 0.0424 |  | 
UUAUAUAUAUAAGGAUAUGUAUAUCCAACAUGAGGAUCACCCAUGUUGAGGAUCACCCAUGUAAAGCAGAAGGUAUAUAUAAAU |  |  | 0.0428 | 0.0264
GUGCCUUGGGAGAAGGCCCAAUGUAAAGCAUAGGGAGGAUAUUCAUAUAAUAAAUAAACAUGAGGAUCACCCAUGUGGCACAAA |  |  | 0.831 | 0.0485
AGAUUUUUUACAGGAUAUGUUAGUUUACAGUUGAUUGGUUAUUACAUUAUGACAGAAGGGUAGAACAUGAGGAUCACCCAUGUA |  |  | 0.374 | 0.174
GUGCACAUUCGAGGAUAUCGGAGAGAGAUCCUUCGAGAAGGCGAUUCAUGCUGUAUUAUCCUGGACAUGAGGAUCACCCAUGUG |  |  | 0.199 | 0.127
GGGUACAUCGGAGGAUAUCAUGUAAAUACAUGAGGAUCACCCAUGUCGGUGGAGACAUCGGAGAUUGAGAAGGCCGAUGUACCG |  |  |  | 0.0127
AUUUGUAACCAGAAGGACAUGAGGAUCACCCAUGUAGGAUAUGGGCUUCUCAGGGCUGAGGAGUGAUCCCACAGGGACUUACGG |  |  | 0.117 | 0.018
